# Test results as given in ChEMBL document CHEMBL4673250, “Analogs of nitrofuran antibiotics are potent GroEL/ES inhibitor pro-drugs” (Bioorg Med Chem, 2020).
# Activity calls are given as the source filed them. The calls are words filed in the database; no cut-off is given here.
# Columns and labels:
# Enterococcus faecium = experiment: Antibacterial activity against Enterococcus faecium ATCC 19434 assessed as reduction in bacterial growth by serial dilution method; type: functional, organism-based
# Staphylococcus aureus = experiment: Antibacterial activity against Staphylococcus aureus ATCC 25923 assessed as reduction in bacterial growth by serial dilution method; type: functional, organism-based
# Klebsiella pneumoniae = experiment: Antibacterial activity against Klebsiella pneumoniae ATCC 13883 assessed as reduction in bacterial growth by serial dilution method; type: functional, organism-based
# Acinetobacter baumannii = experiment: Antibacterial activity against Acinetobacter baumannii ATCC 19606 assessed as reduction in bacterial growth by serial dilution method; type: functional, organism-based; conditions: ATCC 19606 = CIP 70.34 = JCM 6841
# Pseudomonas aeruginosa = experiment: Antibacterial activity against Pseudomonas aeruginosa ATCC 10145 assessed as reduction in bacterial growth by serial dilution method; type: functional, organism-based
# Enterobacter cloacae = experiment: Antibacterial activity against Enterobacter cloacae ATCC 13047 assessed as reduction in bacterial growth by serial dilution method; type: functional, organism-based
# Escherichia coli [1] = experiment: Antibacterial activity against Escherichia coli assessed as reduction in bacterial growth by serial dilution method; type: functional, organism-based
# Summary of the method: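 Liquid-culture proliferation in media supplemented with physiological free calcium and magnesium; cultures started at OD600 = 0.01, exposed to 8-point 3-fold dilution series (100 μM to 46 nM), grown to mid-log phase (OD600 ~0.4–0.6), then final OD600 read. E. coli strain NEB 5-alpha (DH5α derivative).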
# E. coli GroEL/ES [2] = biological target: T1, E. coli GroEL/ES (Escherichia coli, UniProt P0A6F5); experiment: Inhibition of Escherichia coli GroEL/ES-mediated refolding of the denatured malate dehydrogenase; type: protein-complex assay
# T1 sequence (P0A6F5 whole entry, looked up): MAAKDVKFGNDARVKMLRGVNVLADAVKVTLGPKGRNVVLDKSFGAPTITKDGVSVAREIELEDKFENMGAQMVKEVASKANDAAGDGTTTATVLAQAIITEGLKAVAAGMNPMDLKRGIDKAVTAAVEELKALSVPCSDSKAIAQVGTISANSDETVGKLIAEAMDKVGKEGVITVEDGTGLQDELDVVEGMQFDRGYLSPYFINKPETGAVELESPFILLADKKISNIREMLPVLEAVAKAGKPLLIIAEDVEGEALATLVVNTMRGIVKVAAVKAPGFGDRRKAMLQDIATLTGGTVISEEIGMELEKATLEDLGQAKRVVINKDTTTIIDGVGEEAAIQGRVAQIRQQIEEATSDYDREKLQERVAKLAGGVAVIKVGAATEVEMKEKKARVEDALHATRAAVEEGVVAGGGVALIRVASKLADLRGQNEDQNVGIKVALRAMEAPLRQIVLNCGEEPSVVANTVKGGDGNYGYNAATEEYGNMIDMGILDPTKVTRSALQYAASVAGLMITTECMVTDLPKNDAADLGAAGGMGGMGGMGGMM
# Summary of the method: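 E. coli GroEL/ES-mediated refolding of denatured MDH as the reporter enzyme. IC50 values are averages from at least four replicates. […] GroEL tetradecamer is present at 50 nM during the refolding cycle. DMSO serves as the negative control.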
# E. coli GroEL/ES [3] = biological target: T1, E. coli GroEL/ES; experiment: Inhibition of Escherichia coli GroEL/ES-mediated refolding of the denatured malate dehydrogenase in presence of Escherichia coli type 1 NfsB nitroreductase; type: protein-complex assay
# Summary of the method: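 GroEL/ES-dMDH refolding with 10 µg/mL E. coli NfsB added to the initial GroEL/ES-dMDH mix. After compound stamping, NADH (2.4 mM stock) is added and the mix is incubated 10 min at 37°C to bioactivate nitrofurans. Compounds during the refolding cycle span 83 µM to 38 nM (3-fold series).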
# FHC = experiment: Cytotoxicity against human FHC cells assessed as reduction in cell viability incubated for 48 hrs by alamar blue assay; type: cell-based
# Summary of the method: (§1)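 Alamar Blue viability: cells grown to ~80–90% confluency, seeded 1,500 per well and cultured 24 h without compound, then compound added for a further 48 h; resazurin reagent added and fluorescence monitored over time.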
# [4] = Cytotoxicity against human FHs74Int cells assessed as reduction in cell viability incubated for 48 hrs by alamar blue assay; type: cell-based; summary of the method: as §1
# [5] = Selectivity index, ratio of CC50 for human FHC cells to EC50 for Escherichia coli; type: toxicity; conditions: read-out: Ratio CC50/EC50
# [6] = Selectivity index, ratio of CC50 for human FHs 74 cells to EC50 for Escherichia coli; type: toxicity; conditions: read-out: Ratio CC50/EC50
# Escherichia coli [7] = experiment: Antibacterial activity against Escherichia coli assessed as reduction in bacterial growth measured for 12 day serial passage incubated for 24 hrs by serial dilution method; type: functional, organism-based
# Summary of the method: (§2)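 NEB 5-alpha E. coli (DH5α derivative); 12-day liquid-culture serial passage. Dilute culture (OD600 = 0.01) grown 24 h with inhibitors in dose-response, in duplicate. EC50 taken from OD600 readings. Each day, bacteria were sub-cultured from the well with the highest inhibitor concentration still reaching OD600 > 0.2. Resistant strains were retested in a follow-up 24 h proliferation assay after 4×12 h passages without inhibitor, and were cross-tested against the other inhibitors.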
# Escherichia coli [8] = experiment: Antibacterial activity against Nitrofurantoin-resistant Escherichia coli assessed as reduction in bacterial growth measured for 12 day serial passage incubated for 24 hrs by serial dilution method; type: functional, organism-based; summary of the method: as §2
# Escherichia coli [9] = experiment: Antibacterial activity against Nifuroxazide-resistant Escherichia coli assessed as reduction in bacterial growth measured for 12 day serial passage incubated for 24 hrs by serial dilution method; type: functional, organism-based; summary of the method: as §2
# Escherichia coli [10] = experiment: Antibacterial activity against Escherichia coli harbouring NfsA and NfsB mutant assessed as reduction in bacterial growth measured for 12 day serial passage incubated for 24 hrs by serial dilution method; type: functional, organism-based; summary of the method: as §2
# Escherichia coli [11] = experiment: Antibacterial activity against 5-chloro-N-[(5-nitro-2-furyl)methyleneamino]thiophene-2-carboxamide-resistant Escherichia coli assessed as reduction in bacterial growth measured for 12 day serial passage incubated for 24 hrs by serial dilution method; type: functional, organism-based; summary of the method: as §2
smiles,measurement,setting,value
O=C(N/N=C/c1ccc([N+](=O)[O-])o1)c1ccncc1,EC50,Enterococcus faecium,13 µM
same,EC50,Staphylococcus aureus,9.5 µM
same,EC50,Klebsiella pneumoniae,42 µM
same,EC50,Acinetobacter baumannii,54 µM
same,EC50,Pseudomonas aeruginosa,> 100 µM
same,EC50,Enterobacter cloacae,73 µM
same,EC50,Escherichia coli [1],2.4 µM
same,IC50,E. coli GroEL/ES [2],> 100 µM
same,IC50,E. coli GroEL/ES [3],23 µM
same,CC50,FHC,61 µM
same,CC50,[4],90 µM
same,selectivity ratio,[5],26
same,selectivity ratio,[6],38
O=C(N/N=C/c1ccc([N+](=O)[O-])o1)c1ccc(O)cc1 [NIFUROXAZIDE],EC50,Escherichia coli [7],20 µM
same,Activity,Escherichia coli [8],Active
same,Activity,Escherichia coli [9],Active
same,Activity,Escherichia coli [10],inactive
same,EC50,Enterococcus faecium,8.1 µM
same,EC50,Staphylococcus aureus,16 µM
same,EC50,Klebsiella pneumoniae,37 µM
same,EC50,Acinetobacter baumannii,> 100 µM
same,EC50,Pseudomonas aeruginosa,> 100 µM
same,EC50,Enterobacter cloacae,54 µM
same,EC50,Escherichia coli [1],0.87 µM
same,IC50,E. coli GroEL/ES [2],> 100 µM
same,IC50,E. coli GroEL/ES [3],19 µM
same,CC50,FHC,61 µM
same,CC50,[4],79 µM
same,selectivity ratio,[5],70
same,selectivity ratio,[6],91
same,Activity,Escherichia coli [11],Active
O=C(N/N=C/c1ccc([N+](=O)[O-])o1)c1cccs1,EC50,Enterococcus faecium,24 µM
same,EC50,Staphylococcus aureus,7.1 µM
same,EC50,Klebsiella pneumoniae,16 µM
same,EC50,Acinetobacter baumannii,82 µM
same,EC50,Pseudomonas aeruginosa,> 100 µM
same,EC50,Enterobacter cloacae,40 µM
same,EC50,Escherichia coli [1],0.42 µM
same,IC50,E. coli GroEL/ES [2],> 100 µM
same,IC50,E. coli GroEL/ES [3],7.7 µM
same,CC50,FHC,83 µM
same,CC50,[4],71 µM
same,selectivity ratio,[5],198
same,selectivity ratio,[6],168
O=C(N/N=C/c1ccc([N+](=O)[O-])o1)c1ccc(Cl)s1,EC50,Escherichia coli [7],20 µM
same,Activity,Escherichia coli [8],Active
same,Activity,Escherichia coli [9],Active
same,Activity,Escherichia coli [10],inactive
same,EC50,Enterococcus faecium,12 µM
same,EC50,Staphylococcus aureus,3 µM
same,EC50,Klebsiella pneumoniae,19 µM
same,EC50,Acinetobacter baumannii,72 µM
same,EC50,Pseudomonas aeruginosa,> 100 µM
same,EC50,Enterobacter cloacae,49 µM
same,EC50,Escherichia coli [1],0.45 µM
same,IC50,E. coli GroEL/ES [2],88 µM
same,IC50,E. coli GroEL/ES [3],3.2 µM
same,CC50,FHC,53 µM
same,CC50,[4],85 µM
same,selectivity ratio,[5],119
same,selectivity ratio,[6],190
same,Activity,Escherichia coli [11],inactive
